From ChEMBL document CHEMBL1152506, “Characterization and synthetic application of a novel beta1,3-galactosyltransferase from Escherichia coli O55:H7” (Bioorg Med Chem, 2009)
Values belong to the molecule of their own block, whether it stands above or below them. The source made the active and inactive calls. No cut-off for these calls is given here.

How the values were obtained:
[1] = target: T1, Putative glycosyltransferase (Escherichia coli O55:H7) (UniProt B1B4J9); experiment: Activity of Escherichia coli O55:H7 glycosyltransferase WbgO relative to GlcNAc
T1 sequence (whole entry): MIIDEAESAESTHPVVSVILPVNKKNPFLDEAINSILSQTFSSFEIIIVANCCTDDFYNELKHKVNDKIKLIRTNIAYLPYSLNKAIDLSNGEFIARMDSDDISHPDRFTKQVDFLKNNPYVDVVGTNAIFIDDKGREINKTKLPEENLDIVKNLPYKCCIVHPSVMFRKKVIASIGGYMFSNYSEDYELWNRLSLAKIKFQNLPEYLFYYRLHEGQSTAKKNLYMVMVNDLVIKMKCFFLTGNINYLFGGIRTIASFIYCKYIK
Outline: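 GST-fused WbgO made in E. coli BL21(DE3) and purified on glutathione resin. Assayed in 50 µL of 50 mM HEPES pH 7.0 with 5 mM MnCl2, 0.3 mM UDP-Gal plus UDP-[6-3H]Gal (10,000 cpm), 2 mM acceptor and 4 µg enzyme, 37 °C for 1 h. Control omitted the acceptor. Incorporated 3H was read by liquid scintillation counting and expressed relative to GlcNAc.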

[2] = target: T1, Putative glycosyltransferase (Escherichia coli O55:H7); experiment: Activity of Escherichia coli O55:H7 glycosyltransferase WbgO
Outline: (§1)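 Apparent kinetics for purified GST-WbgO, using the radioactive UDP-[6-3H]Gal transfer assay with scintillation counting. The acceptor (GlcNAc, GalNAc or lacto-N-triose) was varied at 0.1, 0.2, 0.5, 1 and 2 mM with UDP-Gal fixed at 1 mM. UDP-Gal was varied at 0.1–2 mM with 20 mM GlcNAc. Base buffer was HEPES pH 7.0 with 5 mM MnCl2.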

[3] = substrate: CC(=O)N[C@@H]1[C@@H](O)[C@@H](O)[C@@H](CO)O[C@H]1O; experiment: (§2) Ratio of Kcat to Km for Escherichia coli O55:H7 glycosyltransferase WbgO by Lineweaver-Burke analysis; outline: as §1
[4] = substrate: CC(=O)N[C@H]1[C@H](O[C@H]2[C@@H](O)[C@@H](CO)O[C@@H](O[C@H]3[C@H](O)[C@@H](O)[C@H](O)O[C@@H]3CO)[C@@H]2O)O[C@H](CO)[C@@H](O)[C@@H]1O[C@@H]1O[C@H](CO)[C@H](O)[C@H](O)[C@H]1O; experiment: as §2; outline: as §1
[5] = substrate: CC(=O)N[C@@H]1[C@@H](O)[C@H](O)[C@@H](CO)O[C@H]1O; experiment: as §2; outline: as §1
[6] = substrate: CC(=O)N[C@@H]1[C@@H](O)[C@@H](O)[C@@H](CO)O[C@H]1O; experiment: (§3) Activity of Escherichia coli O55:H7 glycosyltransferase WbgO by Lineweaver-Burke analysis; outline: as §1
[7] = substrate: CC(=O)N[C@H]1[C@H](O[C@H]2[C@@H](O)[C@@H](CO)O[C@@H](O[C@H]3[C@H](O)[C@@H](O)[C@H](O)O[C@@H]3CO)[C@@H]2O)O[C@H](CO)[C@@H](O)[C@@H]1O[C@@H]1O[C@H](CO)[C@H](O)[C@H](O)[C@H]1O; experiment: as §3; outline: as §1
[8] = substrate: CC(=O)N[C@@H]1[C@@H](O)[C@H](O)[C@@H](CO)O[C@H]1O; experiment: as §3; outline: as §1

Molecule: CC(=O)N[C@@H]1[C@@H](O)[C@@H](O)[C@@H](CO)O[C@H]1O
- Activity [1]: 43%
- Activity [2]: Active

Molecule: CC(=O)N[C@H]1[C@H](O[C@H]2[C@@H](O)[C@@H](CO)O[C@@H](O[C@H]3[C@H](O)[C@@H](O)[C@H](O)O[C@@H]3CO)[C@@H]2O)O[C@H](CO)[C@H](O)[C@@H]1O
- Activity [1]: 16%

B1: Putative glycosyltransferase (Escherichia coli O55:H7), B1B4J9 (protein)
chain: T1 sequence (whole entry)
- kcat/Km [3]: 87.2 M⁻¹ s⁻¹
- kcat/Km [4]: 278 M⁻¹ s⁻¹
- kcat/Km [5]: 132 M⁻¹ s⁻¹
- Km [6]: 327 µM
- Vmax [6]: 120 pmol/min
- kcat [6]: 0.0285 s⁻¹
- Km [7]: 55 µM
- Vmax [7]: 176 pmol/min
- kcat [7]: 0.0417 s⁻¹
- Km [8]: 323 µM
- Vmax [8]: 179 pmol/min
- kcat [8]: 0.0425 s⁻¹

The next lines start with the values.

- Activity [1]: 100%
- Activity [2]: Active
Molecule: CC(=O)N[C@@H]1[C@@H](O)[C@H](O)[C@@H](CO)O[C@H]1O

- Activity [1]: 73%
Molecule: CC(=O)N[C@H]1[C@H](Oc2ccc([N+](=O)[O-])cc2)O[C@H](CO)[C@@H](O)[C@@H]1O
